From ChEMBL document CHEMBL1134307, “trans-4-[4-(Methoxyphenyl)cyclohexyl]-1-arylpiperazines: a new class of potent and selective 5-HT(1A) receptor ligands as conformationally constrained analogues of 4-[3-(5-methoxy-1,2,3,4-tetrahydronaphthalen-1-yl)propyl]-1-arylpiperazines” (J Med Chem, 2001)

Tests used:
[1] = biological target: T1, 5-hydroxytryptamine receptor 1A (Homo sapiens) (UniProt P08908); assay: Potency (pD2) for the stimulation of [35S]GTP-gamma-S, binding on 5-hydroxytryptamine 1A receptor; type: functional
T1 sequence (whole entry): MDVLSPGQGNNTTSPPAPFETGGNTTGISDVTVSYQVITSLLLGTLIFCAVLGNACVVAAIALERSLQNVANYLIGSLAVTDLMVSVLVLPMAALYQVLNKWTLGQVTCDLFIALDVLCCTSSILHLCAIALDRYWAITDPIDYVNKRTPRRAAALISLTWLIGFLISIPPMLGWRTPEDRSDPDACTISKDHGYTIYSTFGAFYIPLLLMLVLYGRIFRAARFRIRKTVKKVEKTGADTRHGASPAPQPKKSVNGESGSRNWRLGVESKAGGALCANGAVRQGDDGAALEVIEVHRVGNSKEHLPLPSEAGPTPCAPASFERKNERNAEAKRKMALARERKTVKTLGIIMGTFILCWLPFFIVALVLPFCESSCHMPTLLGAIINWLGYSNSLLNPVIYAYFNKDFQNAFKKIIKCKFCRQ
In short: (§1)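 Membranes of HeLa cells expressing human 5-HT1A, in 20 mM HEPES, 3 mM MgCl2, 120 mM NaCl pH 7.4. Preincubated 20 min at 30 °C with 30 µM GDP and drug (0.1 nM–100 µM) or 5-HT as reference curve. [35S]GTPγS (200–250 pM) then added for 30 min at 30 °C. Nonspecific binding with 10 µM GTPγS. Curves fitted by ALLFIT to give Emax and pD2 (−log EC50).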

[2] = Selectivity expressed as a ratio of affinity against Alpha 1d-Adrenoceptor to that of 5-HT1A receptor
[3] = Selectivity expressed as a ratio of affinity against Alpha 1A-Adrenoceptor to that of 5-HT1A receptor
[4] = biological target: T1, 5-hydroxytryptamine receptor 1A (Homo sapiens); assay: Maximal stimulation was expressed as percentage of the maximal 5-HT response in the [35S]GTP-gamma-S, binding assay on 5-hydroxytryptamine 1A receptor; type: functional; in short: as §1
[5] = Selectivity expressed as a ratio of affinity against Alpha 1b-Adrenoceptor to that of 5-HT1A receptor
[6] = biological target: T2, 5-hydroxytryptamine receptor 1A (Homo sapiens, UniProt P08908); assay: Binding affinity on human cloned 5-hydroxytryptamine 1A receptor transfected in human cell lines (He La); type: cell-based, Cell line
T2 sequence (P08908 whole entry): T1 sequence (whole entry)
In short: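 HeLa cells stably expressing human 5-HT1A (genomic clone G-21), grown in DMEM with 10% FCS. […] Nonspecific binding with 10 µM 5-HT. Filtration through PEI-pretreated filters.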

| Compound | pD2 [1] | Selectivity [2] | Selectivity [3] | Emax [4] [%] | Selectivity [5] | Ki [6] [nM] |
| --- | --- | --- | --- | --- | --- | --- |
| COc1cccc2c1CCCC2CCCN1CCN(c2ccccn2)CC1 (stereo unspecified) | 10.2 | 74 | 4 | 98.2 | 98 | 0.08 |
| COc1cccc2c(CCCN3CCN(c4ccccn4)CC3)cccc12 | 7.87 | 4 | 0.5 | 86.3 | 1 | – |
| COc1cccc2c(CCCNCCOc3ccccn3)cccc12 | 8.2 | 97 | 17 | 48 | 314 | – |
| COc1cccc2c1CCCC2CCCNCCOc1ccccn1 (stereo unspecified) | 10.2 | 55 | 2 | 86.8 | 115 | – |
